Screening results: PubChem BioAssay, The Scripps Research Institute Molecular Screening Center
CHO parental Ca – ATP-evoked calcium signal inhibitors, parental CHO, primary screen, counter-screen for OX1R antagonist project, cell-based, fluorescence, Fluo-8 calcium dye. parental CHO-K1, ATP-induced calcium, Fluo-8 fluorescence. inhibition, % at 5.6 µM. 330,000 tested, 0.63% active. AID 463079, 2010;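 active means inhibition above that plate's mean sample inhibition plus 3 SD, cut at about 26% in these data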;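 further: 0% = ATP-challenged DMSO wells and 100% = DMSO wells without ATP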
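material = parental CHO cells | also added = ATP as calcium-mobilizing challenge | dosing = single point at 5.6 µM | detection = intracellular calcium via Fluo-8 no-wash fluorescent dye | read-out = % inhibition | benchmarks = low control ATP plus DMSO, high control DMSO only | repeats = one well per compound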
OX1R antag-1 – antagonists of human orexin 1 receptor (OX1R); Orexin/Hypocretin receptor type 1 (Homo sapiens), O43613; OX1R-expressing cells, FRET antagonist read-out; 330,000 tested, 1.8% active; inhibition, % at 6.6 µM; in the data active means inhibition mostly above about 38%, no sharp cut-off; inactive means mostly below about 40%;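 further: 0% = agonist challenge alone and 100% = reference antagonist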
GPR7 antag – GPR7 receptor antagonists, primary screen, cell-based, fluorescence, single concentration; GPR7-expressing cells, fluorescence antagonist assay; inhibition, % at 4.4 µM; 290,000 tested, 1.1% active; AID 1861, 2009; in the data active means inhibition above about 16%, passing the limit was not always enough;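 further: cells stimulated with the agonist NPW; 0% = agonist with vehicle and 100% = vehicle without agonist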
TAAR1 antagonist – human TAAR1 antagonists, primary screen, Fluo-8 calcium fluorescence, CHO RD-HGA16 cells. antagonist. Trace amine-associated receptor 1 (Homo sapiens), Q96RJ0. inhibition, % at 3 µM. 360,000 tested, 1.5% active;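 active means inhibition above a per-plate cutoff, the mean inhibition of test compounds on that plate plus 3 SD, cut at about 49% in these data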;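 further: 0% = DMSO plus EC80 beta-PEA response and 100% = DMSO alone without agonist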
Target sequence (Q96RJ0 whole entry, looked up): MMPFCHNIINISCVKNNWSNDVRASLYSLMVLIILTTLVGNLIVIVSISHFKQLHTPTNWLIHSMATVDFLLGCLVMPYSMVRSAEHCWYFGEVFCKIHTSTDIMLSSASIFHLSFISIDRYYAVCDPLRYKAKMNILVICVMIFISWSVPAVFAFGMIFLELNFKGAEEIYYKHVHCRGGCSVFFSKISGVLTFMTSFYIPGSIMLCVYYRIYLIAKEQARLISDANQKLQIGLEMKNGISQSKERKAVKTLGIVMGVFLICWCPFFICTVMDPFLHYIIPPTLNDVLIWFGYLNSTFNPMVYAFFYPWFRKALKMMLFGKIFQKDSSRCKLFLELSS
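Assay system: CHO-derived RD-HGA16 cells stably expressing human TAAR1 plus Gα16. Timing: 140 s kinetic read after compound, 140 s after agonist. Technique: kinetic Fluo-8 calcium fluorescence measurement. Measure: % inhibition of agonist calcium response.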
OX1R antag-2 – OX1R (HCRTR1) antagonists, primary screen, fluorescence, CHO/OX1R cells, Fluo-8 calcium, orexin A | Orexin/Hypocretin receptor type 1 (Homo sapiens), O43613 | Fluo-8 calcium fluorescence | inhibition, % at 5 µM | 330,000 tested, 0.43% active;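 active means inhibition above its plate's threshold, mean inhibition of all tested compounds on the plate plus 3 SD, cut at about 37% in these data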;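 further: 0% = orexin A challenge wells and 100% = SB-334867-A antagonist wells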
TAAR1 agonist – human TAAR1 agonists, primary screen, Fluo-8 calcium fluorescence, CHO RD-HGA16 cells; activation, % at 3 µM; vehicle wells 0%, saturating PEA agonist 100%; Trace amine-associated receptor 1 (Homo sapiens), Q96RJ0; AID 624467, 2012; 360,000 tested, 0.99% active;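 active means activation above the mean activation of all test compounds in the run plus 3 SD, cut at about 38% in these data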
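Signal – calcium-sensitive Fluo-8 signal, excitation 470-495, emission 515-575 nm · System – RD-HGA16 (CHO) cells co-expressing Gα16 and hTAAR1 · Incubation – 17-24 h seeding, 75 min 37 °C dye, 30 min RT · Compound dosing – 3 µM single concentration · Repeats – no replicates (n 1)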
* = called active by the depositor; nt = no result shown. Compounds with a hit are over-represented: about 4.5% of the library has one in this group of screens.

SMILES	CHO parental Ca	OX1R antag-1	GPR7 antag	TAAR1 antagonist	OX1R antag-2	TAAR1 agonist
Brc1ccc(N2O[C@H]3C=C[C@@H]2C3)nc1	nt	nt	nt	-21	nt	2
COc1ccc(N(C)S(=O)(=O)c2cccc(C(=O)OCC(=O)c3c(N)n(C)c(=O)n(C)c3=O)c2)cc1	0	13	nt	73*	20	18
C=CCn1c(=N)c(C(=O)NCCCOC)cc2c(=O)n3cccc(C)c3nc21	-5	61*	18	-2	-20	-1
COCCn1c(C)c(C)c2c(NCCc3ccccc3)ncnc21	nt	nt	5	-4	nt	16
Cc1cccc2c(N=NC(=O)c3ccc(NS(=O)(=O)c4cccs4)cc3)c(O)[nH]c12	-4	40*	nt	56*	14	5
O=[N+]([O-])c1ccc(Cl)c(S(=O)(=O)/N=C(/c2ccccc2)N2CCOCC2)c1	-4	51*	-5	-19	-19	-1
CC(=O)Nc1ccccc1Nc1cc(C#N)c(C#N)cc1[N+](=O)[O-]	1	58*	1	9	-17	8
CC(NC(=O)C1CCN(Cc2ccc(Oc3ccccc3)cc2)CC1)c1cccc2ccccc12 (stereo not drawn)	nt	nt	nt	49*	nt	25
COc1ccc(OC)c(CN(CC(F)(F)F)S(=O)(=O)c2ccccc2Br)c1	nt	nt	nt	-1	nt	1
COc1ccc(-c2sc3ccccc3c2-c2ccc(OCCN(C)C)cc2)cc1	50*	2	nt	47	70*	11
CCc1c(C(=O)Nc2ccc(OC)c(Cl)c2)[nH]c(C)c1C(C)=O	32*	89*	-7	20	50*	15
NCc1csc(NC(=O)Nc2cccc(C(F)(F)F)c2)n1	nt	nt	nt	13	nt	7
Cc1ccccc1OCc1nnc(SCC(=O)O)n1Cc1ccccc1	-12	14	1	14	-3	-1
O=C(NCCc1ccccc1)/C(=C\c1ccc([N+](=O)[O-])cc1)NC(=O)c1ccco1	-3	27	8	-6	-10	34
CCn1c(SCC(=O)Nc2sc3c(c2C#N)CCC(C(C)(C)C)C3)nnc1-c1ccco1 (stereo not drawn)	1	5	-5	-1	-11	2
Cn1cc(CCOCc2ccccn2)c2ccccc21	nt	nt	nt	-22	nt	1
Cc1onc(-c2ccccc2Cl)c1C(=O)N1CCCc2ccccc21	-19	35*	-5	8	-16	6
CC1(C(=O)Nc2cccc(-n3cnnn3)c2)Cc2ccccc2C(=O)O1 (stereo not drawn)	-17	7	nt	7	-2	2
O=C(N[C@H](Cc1ccccc1)C(=O)N1CCN(CC(=O)N2CCCC2)CC1)[C@H]1O[C@@H](n2ccc(=O)[nH]c2=O)[C@H](O)[C@@H]1O	nt	nt	nt	-4	nt	2
O=C(Nc1ccccc1N1CCOCC1)c1ccc(Br)o1	-16	15	-14	10	-22	12
COc1cc(C(=O)OC(C)c2ccc(F)cc2)ccc1OCC(=O)N1CCOCC1 (stereo not drawn)	-8	4	nt	-14	-14	4
CC1(C(=O)Nc2cnc3ccccc3c2)CCN1Cc1ccc2ccccc2c1 (stereo not drawn)	nt	nt	nt	41	nt	3
C#CCn1cc(/C=N/NC(=O)c2cc3ccccc3o2)c2ccccc21	-6	72*	-5	15	-1	3
COc1ccc2c(c1OC)C(=O)N1c3ccccc3SC21 (stereo not drawn)	-29	32	-1	6	-23	9
CC(=O)c1ccc(OCC(=O)Nc2cccc(S(=O)(=O)N3CCCC3)c2)cc1	5	6	nt	24	26	7
COc1cc(OC)nc(Nc2nc(C(N)Cc3ccc(Cl)cc3)cs2)n1 (stereo not drawn)	nt	nt	nt	37	nt	47*
COc1ccc(C(=O)c2ccc(N(C)C)cc2)c2ccccc12	33*	22	13	13	58*	13
COc1ccccc1N(CC(O)Cn1c(C)nc2ccccc21)S(=O)(=O)c1ccccc1 (stereo not drawn)	-18	63*	1	9	10	4
Cc1ccc(NS(=O)(=O)c2ccc(NC(=O)c3cccc(NC(=O)C(C)C)c3)cc2)cc1	67*	49	0	53*	82*	8
NC(=O)c1ccsc1NC(=O)COC(=O)/C=C/c1ccc([N+](=O)[O-])cc1	-5	9	3	36	-4	8
